This note sets out measurements from ChEMBL document CHEMBL1782018, “Novel 3alpha-methoxyserrat-14-en-21beta-ol (PJ-1) and 3beta-methoxyserrat-14-en-21beta-ol (PJ-2)-curcumin, kojic acid, quercetin, and baicalein conjugates as HIV agents” (Bioorg Med Chem, 2009).

Data set [1] concerns Human immunodeficiency virus 1. Kind of data set: Antiviral activity against HIV1 NL4-3 infected human C8166-CCR5 cells assessed as decrease in virus-induced cytopathicity after 72 hrs by cell associated dehydrogenase activity assay. It is filed as functional, organism-based. The following applies: Human immunodeficiency virus 1, NL4-3, C8166-CCR5, 72 h. Background: Damage to the host cells serves as the signal in cytopathic effect assays.

Data set [2] can be described thus: Cytotoxicity against […] human C8166-CCR5 cells assessed as decrease in cell viability by cell associated dehydrogenase activity assay. In kind it is cell-based. The essentials: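 C8166-CCR5 human CD4+ T cells, grown in RPMI 1640 with 10% FBS and antibiotics, seeded at 3 × 10^4 cells per well with compound across a concentration series. Incubated at 37 °C for 72 h. Viability read by cell-associated dehydrogenase activity (CCK-8). Run in duplicate or triplicate. CC50 is the 50% cytostatic concentration.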

Data set [3] is described as follows: Selectivity index, ratio of CC50 for human C8166-CCR5 cells to EC50 for HIV1 NL4-3. In kind it is toxicity, cell-based. The following applies: read-out: Ratio CC50/EC50. The essentials:
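SI = CC50/EC50. CC50 is from the 72 h CCK-8 viability assay in uninfected C8166-CCR5 cells. EC50 is from supernatant RT activity four days after HIV-1 NL43 infection of the same cells.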

The next data set deals with Protease (Human immunodeficiency virus 1, UniProt Q9YQ12). Kind of data set: Inhibition of HIV1 protease activity.
Sequence of Protease (Q9YQ12 whole entry): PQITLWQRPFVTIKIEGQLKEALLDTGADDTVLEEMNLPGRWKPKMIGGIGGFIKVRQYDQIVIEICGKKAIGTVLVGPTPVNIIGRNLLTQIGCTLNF
The target of data set [4] is Human immunodeficiency virus type 1 reverse transcriptase (Human immunodeficiency virus 1, UniProt Q72547). Kind of data set: Antiviral activity against HIV1 Reverse transcriptase activity. The essentials:
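C8166-CCR5 human CD4+ T cells (3 × 10^4) in RPMI 1640 with 10% FBS were mixed with compound and infected with HIV-1 NL43 inoculum normalized to 1 × 10^5 cpm RT activity, then held at 37 °C. Four days after infection, supernatant RT activity was read with poly(A) template, oligo(dT) primer and [32P]TTP. Run in duplicate or triplicate. EC50 reported.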

Data set [5] can be described thus: Selectivity index, ratio of CD50 for human MT4 cells to ID50 for HIV1. The conditions noted are these: read-out: Selectivity Index. It is filed as toxicity, cell-based.
Data set [6] concerns Human immunodeficiency virus 1. Kind of data set: Antiviral activity against HIV1 3B infected human CCR5 cells assessed as decrease in viral syncytium formation. In kind it is functional, organism-based. The conditions noted are these: Human immunodeficiency virus 1, 3B.

The structures appear in SMILES notation. Values after ≈ are worked out from the molar mass of the structure shown. Bounds are passed on as bounds.

One may read the EC50 as the concentration giving half of the maximal effect. For orientation: CC50 means the concentration giving 50% cytotoxicity. `CO[C@@H]1CC[C@]2(C)[C@H](CC[C@@]3(C)CC4=CC[C@@H]5C(C)(C)[C@H](O)CC[C@@]5(C)[C@@H]4CC[C@@H]32)C1(C)C`: the EC50 in data set [1] was over 100 µg/mL. The cytotoxic concentration (CC50) in data set [2] was over 100 µg/mL.
In the case of `CO[C@H]1CC[C@]2(C)[C@H](CC[C@@]3(C)CC4=CC[C@@H]5C(C)(C)[C@H](O)CC[C@@]5(C)[C@@H]4CC[C@@H]32)C1(C)C`, the concentration giving a half-maximal response (EC50) in data set [1] was over 100 µg/mL. Also, in data set [2], the CC50 was over 100 µg/mL.
In the case of `CO[C@@H]1CC[C@]2(C)[C@H](CC[C@@]3(C)CC4=CC[C@@H]5C(C)(C)[C@H](OC(=O)CCC(=O)Oc6coc(CO)cc6=O)CC[C@@]5(C)[C@@H]4CC[C@@H]32)C1(C)C`, in data set [1], the EC50 turned out to be 4.13 µg/mL (≈ 6.07 µM). For the same molecule, in data set [3], the selectivity ratio stood at 5.4. In data set [2], the CC50 amounted to 22.2 µg/mL (≈ 32.6 µM).
For `CO[C@H]1CC[C@]2(C)[C@H](CC[C@@]3(C)CC4=CC[C@@H]5C(C)(C)[C@H](OC(=O)CCC(=O)Oc6coc(CO)cc6=O)CC[C@@]5(C)[C@@H]4CC[C@@H]32)C1(C)C` the same measures were 6.75 µg/mL (≈ 9.91 µM), 86.8 and over 100 µg/mL.
For `CO[C@@H]1CC[C@]2(C)[C@H](CC[C@@]3(C)CC4=CC[C@@H]5C(C)(C)[C@H](OC(=O)CCC(=O)OCc6cc(=O)c(OC(=O)CCC(=O)O[C@@H]7CC[C@@]8(C)[C@@H]9CC[C@H]%10[C@@](C)(CC[C@@H]%11C(C)(C)[C@H](OC)CC[C@]%11%10C)CC9=CC[C@@H]8C7(C)C)co6)CC[C@@]5(C)[C@@H]4CC[C@@H]32)C1(C)C` the same measures were 0.12 µg/mL (≈ 0.0984 µM), 35 and 4.2 µg/mL (≈ 3.44 µM).
For `CO[C@H]1CC[C@]2(C)[C@H](CC[C@@]3(C)CC4=CC[C@@H]5C(C)(C)[C@H](OC(=O)CCC(=O)OCc6cc(=O)c(OC(=O)CCC(=O)O[C@@H]7CC[C@@]8(C)[C@@H]9CC[C@H]%10[C@@](C)(CC[C@@H]%11C(C)(C)[C@@H](OC)CC[C@]%11%10C)CC9=CC[C@@H]8C7(C)C)co6)CC[C@@]5(C)[C@@H]4CC[C@@H]32)C1(C)C` the same measures were 5.94 µg/mL (≈ 4.87 µM), over 5000 and over 100 µg/mL.
For `CO[C@@H]1CC[C@]2(C)[C@H](CC[C@@]3(C)CC4=CC[C@@H]5C(C)(C)[C@H](OC(=O)CCC(=O)Oc6cc(-c7oc8cc(O)cc(O)c8c(=O)c7O)ccc6O)CC[C@@]5(C)[C@@H]4CC[C@@H]32)C1(C)C`, in data set [1], the EC50 came to 26.6 µg/mL (≈ 31.6 µM). For the same molecule, in data set [3], the selectivity ratio was determined as 4.8. Besides, in data set [2], the CC50 is over 100 µg/mL.
For `CO[C@H]1CC[C@]2(C)[C@H](CC[C@@]3(C)CC4=CC[C@@H]5C(C)(C)[C@H](OC(=O)CCC(=O)Oc6cc(-c7oc8cc(O)cc(O)c8c(=O)c7O)ccc6O)CC[C@@]5(C)[C@@H]4CC[C@@H]32)C1(C)C` the same measures were 23.2 µg/mL (≈ 27.6 µM), over 5000 and over 100 µg/mL.
For `CO[C@@H]1CC[C@]2(C)[C@H](CC[C@@]3(C)CC4=CC[C@@H]5C(C)(C)[C@H](OC(=O)CCC(=O)Oc6c(O)cc7oc(-c8ccccc8)cc(=O)c7c6O)CC[C@@]5(C)[C@@H]4CC[C@@H]32)C1(C)C` the same measures were 21.4 µg/mL (≈ 26.5 µM), 4.9 and over 100 µg/mL.
In the case of `CO[C@H]1CC[C@]2(C)[C@H](CC[C@@]3(C)CC4=CC[C@@H]5C(C)(C)[C@H](OC(=O)CCC(=O)Oc6c(O)cc7oc(-c8ccccc8)cc(=O)c7c6O)CC[C@@]5(C)[C@@H]4CC[C@@H]32)C1(C)C`, in data set [1], the EC50 was 55.4 µg/mL (≈ 68.4 µM). The selectivity ratio in data set [3] was 2.3. Besides, the CC50 in data set [2] is over 100 µg/mL.
As a reminder, the IC50 is the point on the concentration scale where inhibition reaches its midpoint. Turning to `CC1(C)CC[C@]2(C(=O)NCCCCCC(=O)O)CC[C@]3(C)C(=CC[C@@H]4[C@@]5(C)CC[C@H](O)C(C)(C)[C@@H]5CC[C@]43C)[C@@H]2C1`, the IC50 on Protease is 1.7 µM.
Molecule `CC1(C)CC[C@]2(C(=O)NCCCCCC(=O)O)CC[C@]3(C)C(=CC[C@@H]4[C@@]5(C)CC[C@H](OC(=O)CCCCC(=O)O)C(C)(C)[C@@H]5CC[C@]43C)[C@@H]2C1` yielded a 50% inhibitory concentration (IC50) against Protease of 1.7 µM.
For `CC1(C)[C@H](O)CC[C@]2(C)C3=CC[C@@]4(C)[C@@H]5C[C@](C)(COC(=O)c6ccccc6)CC[C@]5(C)CC[C@]4(C)C3=CC[C@@H]12`, the half-maximal inhibitory concentration (IC50) in data set [4] is 4.04 µM.
Still for that read-out and setting: next, `C=C(CC[C@@H](C)[C@H]1CC[C@@]2(C)[C@@H]3CC[C@H]4C(C)(C)[C@@H](OC(=O)/C=C/c5ccc(O)c(OC)c5)CC[C@@]45C[C@@]35CC[C@]12C)C(C)C`: 3.08 µM.
`C=C(C)[C@@H]1CC[C@]2(COC(C)=O)CC[C@]3(C)[C@H](CC[C@@H]4[C@@]5(C)CC[C@H](OC(C)=O)C(C)(C)[C@@H]5CC[C@]43C)[C@@H]12` [BETULIN DIACETATE] had an IC50 in data set [4] of 2.66 µM.
In the case of `C=C(C)[C@@H]1CC[C@]2(C(=O)O)CC[C@]3(C)[C@H](CC[C@@H]4[C@@]5(C)CC[C@H](O)C(C)(C)[C@@H]5CC[C@]43C)[C@@H]12` [BETULINIC ACID GLUTARYL HEMI ESTER], 4 µM corresponded to half-maximal inhibition on Protease (IC50).
On to `CC1(C)[C@@H](O)CC[C@]2(C)[C@H]3C(=O)C=C4[C@@H]5C[C@@](C)(C(=O)O)CC[C@]5(C)CC[C@@]4(C)[C@]3(C)CC[C@@H]12` [ENOXOLONE], for which the selectivity ratio in data set [5] was found to be 9.6.
As to `COc1cc(/C=C/C(=O)O[C@H]2CC[C@]34C[C@]35CC[C@]3(C)[C@@H]([C@H](C)CCC=C(C)C)CC[C@@]3(C)[C@@H]5CC[C@H]4C2(C)C)ccc1O` [GAMMA ORYZANOL], 3.65 µM corresponded to half-maximal inhibition in data set [4] (IC50).
`C=C(C)[C@@H]1CC[C@]2(C)CC[C@]3(C)[C@H](CC[C@@H]4[C@@]5(C)CCC(=O)C(C)(C)[C@@H]5CC[C@]43C)[C@@H]12` [LUPENONE] showed an IC50 in data set [4] of 4.94 µM.
Regarding `CC1=C[C@@H]([C@H](O)[C@H](C)[C@@H]2C[C@@H](O)[C@@]3(O)[C@@H]4CC[C@@H]5C(C)(C)O[C@@H]6CC(=O)O[C@@]56C[C@]4(O)CC[C@@]23C)OC1=O` [MICRANDILACTONE C], the CC50 in data set [2] is over 200 µg/mL. Also, the EC50 in data set [6] came out at 7710 µg/mL (≈ 14400 µM).
On Protease, `CC1(C)CC[C@]2(C(=O)O)CC[C@]3(C)C(=CC[C@@H]4[C@@]5(C)CC[C@H](O)C(C)(C)[C@@H]5CC[C@]43C)[C@@H]2C1` [OLEANOLIC ACID GLUTARYL HEMI ESTER] registered an IC50 of 4 µM.
On to `CC1(C)CC[C@]2(C(=O)O)CC[C@]3(C)C(=CC[C@@H]4[C@@]5(C)CC[C@H](O)C(C)(C)[C@@H]5CC[C@]43C)[C@@H]2C1` [OLEANOLIC_ACID], for which inhibition on Protease was half-maximal at 8 µM (IC50).
Still for that read-out and setting: under `C[C@H]1[C@H](C)CC[C@]2(C(=O)O)CC[C@]3(C)C(=CC[C@@H]4[C@@]5(C)CC[C@H](O)C(C)(C)[C@@H]5CC[C@]43C)[C@H]12` [URSOLIC ACID GLUTARYL HEMI ESTER] stands 4 µM; under `C[C@H]1[C@H](C)CC[C@]2(C(=O)O)CC[C@]3(C)C(=CC[C@@H]4[C@@]5(C)CC[C@H](O)C(C)(C)[C@@H]5CC[C@]43C)[C@H]12` [URSOLIC ACID HYDROGEN MALONATE], 6 µM.
On the same count and under the same terms, next, `C[C@H]1[C@H](C)CC[C@]2(C(=O)O)CC[C@]3(C)C(=CC[C@@H]4[C@@]5(C)CC[C@H](O)C(C)(C)[C@@H]5CC[C@]43C)[C@H]12` [URSOLIC ACID]: 8 µM.
For the molecule `Cc1cn([C@H]2C[C@H](N=[N+]=[N-])[C@@H](CO)O2)c(=O)[nH]c1=O` [ZIDOVUDINE], the EC50 in data set [1] was 0.02 µg/mL (≈ 0.0748 µM). The selectivity ratio in data set [3] was over 5000. The cytotoxic concentration (CC50) in data set [2] was over 100 µg/mL.
